Laboratory results taken from ChEMBL document CHEMBL4813946, “Discovery of novel 4-azaaryl-N-phenylpyrimidin-2-amine derivatives as potent and selective FLT3 inhibitors for acute myeloid leukaemia with FLT3 mutations” (Eur J Med Chem, 2021).
Calls of active or inactive are those of the source. The calls are words filed in the database; no cut-off is given here.

How the values were obtained:
MV4-11 [1] = experiment: Induction of apoptosis in human MV4-11 cells assessed as early apoptotic cells at 10 x GI50 concentration incubated for 48 hrs by annexin V-FITC and propidium iodide staining based flow cytometry (reference value: 1.08 %); assay type: functional
U-937 [2] = experiment: Induction of apoptosis in human U937 cells assessed as early apoptotic cells at 5 x GI50 concentration incubated for 24 hrs by annexin V-FITC and propidium iodide staining based flow cytometry (Rvb =1.81 %); assay type: functional
MV4-11 [3] = experiment: Induction of apoptosis in human MV4-11 cells assessed as necrotic cells at 5 x GI50 concentration incubated for 48 hrs by annexin V-FITC and propidium iodide staining based flow cytometry (reference value: 0.45 %); assay type: functional
U-937 [4] = experiment: Induction of apoptosis in human U937 cells assessed as viable cells at 10 x GI50 concentration incubated for 48 hrs by annexin V-FITC staining based flow cytometry (reference value: 86.25 %); assay type: functional
MV4-11 [5] = experiment: Induction of apoptosis in human MV4-11 cells assessed as early apoptotic cells at 1 x GI50 concentration incubated for 48 hrs by annexin V-FITC and propidium iodide staining based flow cytometry (reference value: 1.08 %); assay type: functional
NB-4 = experiment: Antiproliferative activity against human NB-4 cells harboring wild type FLT3 assessed as reduction in cell viability after 72 hrs by resazurin assay; assay type: functional
Summary of the method: (§1)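 Cells seeded and pre-incubated 24 h at 37 °C, 5% CO2, then given a five-fold dilution series of compound (from 10 mM DMSO stock) in medium, in triplicate. Resazurin added after 72 h exposure, 4 h in dark at 37 °C. Fluorescence read at 570/585 nm, normalised to DMSO vehicle. GI50 by non-linear regression; mean ± SD of at least two replicates.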

[6] = Inhibition of FLT3 ITD-W51 mutant (unknown origin) incubated for 120 mins by ADP-glo based luminescence assay; design: species or system Homo sapiens
[7] = biological target: Receptor-type tyrosine-protein kinase FLT3 (Homo sapiens) (UniProt P36888); experiment: Inhibition of FLT3-mediated signalling pathway in human MV4-11 cells assessed as increase in caspase 3 expression upto 20 x GI50 concentration incubated for 6 hrs by western blot analysis; assay type: cell-based
Summary of the method: (§2)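 Cells lysed in phosphate lysis buffer with protease inhibitors and protein quantified. Western blots probed phospho and total STAT5, AKT, ERK, S6RP and eIF4E, plus full-length and cleaved PARP and caspase-3, with β-actin as loading control. At least two independent experiments.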

MV4-11 [8] = experiment: Induction of apoptosis in human MV4-11 cells assessed as late apoptotic cells at 10 x GI50 concentration incubated for 24 hrs by annexin V-FITC and propidium iodide staining based flow cytometry (reference value: 12.45 %); assay type: functional
U-937 [9] = experiment: Induction of apoptosis in human U937 cells assessed as viable cells at 20 x GI50 concentration incubated for 48 hrs by annexin V-FITC staining based flow cytometry (reference value: 86.25%); assay type: functional
[10] = biological target: Receptor-type tyrosine-protein kinase FLT3 (Homo sapiens) (UniProt P36888); experiment: Inhibition of FLT3-mediated signalling pathway in human MV4-11 cells assessed as inhibition of STAT5 phosphorylation upto 20 x GI50 concentration incubated for 6 hrs by western blot analysis; assay type: cell-based; summary of the method: as §2
U-937 [11] = experiment: Induction of apoptosis in human U937 cells assessed as early apoptotic cells at 10 x GI50 concentration incubated for 48 hrs by annexin V-FITC staining based flow cytometry (reference value: 2.78 %); assay type: functional
U-937 [12] = experiment: Induction of apoptosis in human U937 cells assessed as late apoptotic cells at 1 x GI50 concentration incubated for 24 hrs by annexin V-FITC and propidium iodide staining based flow cytometry (reference value: 10.30 %); assay type: functional
U-937 [13] = experiment: Induction of apoptosis in human U937 cells assessed as necrotic cells at 1 x GI50 concentration incubated for 24 hrs by annexin V-FITC and propidium iodide staining based flow cytometry (reference value: 1.10 %); assay type: functional
[14] = Inhibition of FLT3 Y591-V592insVDFREYEYD mutant (unknown origin) incubated for 120 mins by ADP-glo based luminescence assay; design: species or system Homo sapiens
U-937 [15] = experiment: Induction of apoptosis in human U937 cells assessed as late apoptotic cells at 5 x GI50 concentration incubated for 48 hrs by annexin V-FITC staining based flow cytometry (Rvb =9.82 %); assay type: functional
MV4-11 [16] = experiment: Induction of apoptosis in human MV4-11 cells assessed as necrotic cells at 1 x GI50 concentration incubated for 48 hrs by annexin V-FITC and propidium iodide staining based flow cytometry (reference value: 0.45 %); assay type: functional
MV4-11 [17] = experiment: Antiproliferative activity against human MV4-11 cells harboring FLT3-ITD mutant assessed as reduction in cell viability after 72 hrs by resazurin assay; assay type: functional; summary of the method: as §1
MV4-11 [18] = experiment: Induction of apoptosis in human MV4-11 cells assessed as viable cells at 1 x GI50 concentration incubated for 24 hrs by annexin V-FITC and propidium iodide staining based flow cytometry (reference value: 84.68 %); assay type: functional
MV4-11 [19] = experiment: Induction of apoptosis in human MV4-11 cells assessed as late apoptotic cells at 5 x GI50 concentration incubated for 24 hrs by annexin V-FITC and propidium iodide staining based flow cytometry (reference value: 12.45 %); assay type: functional
MV4-11 [20] = experiment: Induction of apoptosis in human MV4-11 cells assessed as necrotic cells at 20 x GI50 concentration incubated for 48 hrs by annexin V-FITC and propidium iodide staining based flow cytometry (reference value: […] %); assay type: functional
[21] = biological target: Receptor-type tyrosine-protein kinase FLT3 (Homo sapiens, UniProt P36888, ITD); experiment: Inhibition of FLT3 ITD mutant (unknown origin) using Glu/Tyr peptide substrate incubated for 80 mins measured after 40 mins incubation under dark by ADP-glo based luminescence assay
U-937 [22] = experiment: Induction of apoptosis in human U937 cells assessed as late apoptotic cells at 5 x GI50 concentration incubated for 24 hrs by annexin V-FITC and propidium iodide staining based flow cytometry (Rvb =10.30 %); assay type: functional
U-937 [23] = experiment: Induction of apoptosis in human U937 cells assessed as viable cells at 5 x GI50 concentration incubated for 24 hrs by annexin V-FITC and propidium iodide staining based flow cytometry (reference value: 86.80 %); assay type: functional
[24] = biological target: Receptor-type tyrosine-protein kinase FLT3 (Homo sapiens) (UniProt P36888); experiment: Inhibition of FLT3-mediated signalling pathway in human U-937 cells assessed as inhibition of AKT phosphorylation upto 20 x GI50 concentration incubated for 6 hrs by western blot analysis; assay type: cell-based; summary of the method: as §2
[25] = biological target: Receptor-type tyrosine-protein kinase FLT3 (Homo sapiens, UniProt P36888, D835Y); experiment: Inhibition of FLT3 D835Y mutant (unknown origin) incubated for 120 mins by ADP-glo based luminescence assay
MV4-11 [26] = experiment: Antiproliferative activity against human MV4-11 cells incubated for 72 hrs by resazurin assay; assay type: functional; summary of the method: as §1
MV4-11 [27] = experiment: Induction of apoptosis in human MV4-11 cells assessed as early apoptotic cells at 5 x GI50 concentration incubated for 24 hrs by annexin V-FITC and propidium iodide staining based flow cytometry (reference value: 2.12 %); assay type: functional
U-937 [28] = experiment: Induction of apoptosis in human U937 cells assessed as early apoptotic cells at 5 x GI50 concentration incubated for 48 hrs by annexin V-FITC staining based flow cytometry (reference value: 2.78%); assay type: functional
MV4-11 [29] = experiment: Induction of apoptosis in human MV4-11 cells assessed as necrotic cells at 1 x GI50 concentration incubated for 24 hrs by annexin V-FITC and propidium iodide staining based flow cytometry (reference value: 0.75 %); assay type: functional

Ki [6]: 84 nM
Activity [7]: Active
inhibition [10]: Active
Ki [14]: 185 nM
GI50 (MV4-11 [17]): 74 nM
Ki [21]: 2 nM
inhibition [24]: Active
Ki [25]: 47 nM
GI50 (MV4-11 [26]): 74 nM
SMILES: CC(=O)N1CCN(c2ccc(Nc3nccc(-c4cn(C)c5ncccc45)n3)cc2)CC1
Activity (MV4-11 [1]): 2.72%
Activity (U-937 [2]): 2.15%
Activity (MV4-11 [3]): 0.86%
Activity (U-937 [4]): 83.36%
Activity (MV4-11 [5]): 2.99%
GI50 (NB-4): 1060 nM
Activity (MV4-11 [8]): 20.33%
Activity (U-937 [9]): 80.33%
Activity (U-937 [11]): 3.06%
Activity (U-937 [12]): 7.98%
Activity (U-937 [13]): 1.42%
Activity (U-937 [15]): 8.16%
Activity (MV4-11 [16]): 0.8%
Activity (MV4-11 [18]): 81.75%
Activity (MV4-11 [19]): 16.42%
Activity (MV4-11 [20]): 32.08%
Activity (U-937 [22]): 9.79%
Activity (U-937 [23]): 86.36%
Activity (MV4-11 [27]): 1.91%
Activity (U-937 [28]): 2.55%
Activity (MV4-11 [29]): 1.74%
